Assay results as given in ChEMBL document CHEMBL1123418, “N-imidazolylchroman-4-ones, N-imidazolyl-1-tetralones, and their alcohols as hypolipemic agents raising high-density lipoproteins” (1986).
Values joined by “and” are separate entries in the source; they are usually repeats but may differ in a detail not shown here. Equal values may be shown once.

Experiments:
Rattus norvegicus [1] = experiment: Percent increase in liver weight in rats when administered perorally; format: functional
Rattus norvegicus [2] = experiment: Percent change in total cholesterol concentration in serum from hypercholesterolemic rats at dose 42.5 mg/kg (po); format: functional
Rattus norvegicus [3] = experiment: Percent change in high density lipoproteins cholesterol concentration in serum from hypercholesterolemic rats at dose 42.5 mg/kg (po); format: functional
Summary of the method: (§1)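 Rats were fed 1.5% cholesterol/0.5% cholic acid diet for 7 days, with compounds given by gavage over the last 4 days as a 0.5% Methocel suspension (0.5 mL/100 g). Rats were fasted overnight, killed on day 8 and bled under light CO₂ anesthesia. HDL was isolated by heparin-MnCl₂ precipitation (8000 rpm, 15 min, 4 °C). Total and HDL cholesterol were measured enzymatically-colorimetrically; % change vs control.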

Rattus norvegicus [4] = experiment: Percent change in total cholesterol concentration in serum from hypercholesterolemic rats at dose 21 mg/kg (po); format: functional; summary of the method: as §1
Rattus norvegicus [5] = experiment: Percent change in high density lipoproteins cholesterol concentration in serum from hypercholesterolemic rats at dose 21 mg/kg (po); format: functional; summary of the method: as §1
Rattus norvegicus [6] = experiment: Compound was tested for Enzyme induction effect in male rats treated for 5 days at dose 50 mg/kg aminopyrine N-demethylase activity(per g) of liver; format: functional
Summary of the method: (§2)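 Male OFA-ICO SD rats were dosed orally for 5 days, with test compounds at 50 mg/kg/day and sodium phenobarbital at 75 mg/kg/day. Liver was homogenized in 1.15% KCl-0.01 M phosphate, pH 7.5. Microsomes were spun from the 9000g supernatant at 105000g and assayed for protein, cytochrome P-450, aniline p-hydroxylation (µmol p-aminophenol/20 min) and aminopyrine N-demethylation (µmol HCHO/5 min). Liver/body weight was also recorded. Mean ± SEM of four rats; Dunnett's test.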

Rattus norvegicus [7] = species: Rattus norvegicus; experiment: Compound was tested in vitro for inhibition of Cholesterol biosynthesis in rat liver slices, % inhibition of [14C]acetate incorporation in cholesterol at 5 e10-5 concentration; format: functional
Summary of the method: (§3)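 Liver slices (250 mg) from fed male rats were incubated in Krebs-Ringer bicarbonate, pH 7.4, with 4 mM [2-¹⁴C]acetate under 95% O₂-5% CO₂. Compounds were tested at a final 2 × 10⁻⁴ M, or 5 × 10⁻⁵ M for one compound. ¹⁴C incorporation into cholesterol and into petroleum-ether-soluble nonsaponifiable neutral lipids gave % inhibition; mean of four determinations.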

Rattus norvegicus [8] = experiment: Percent change in total cholesterol concentration in serum from hypercholesterolemic rats at dose 50 mg/kg (po); format: functional
Rattus norvegicus [9] = species: Rattus norvegicus; experiment: Compound was tested in vitro for inhibition of Cholesterol biosynthesis in rat liver slices, % inhibition of [14C]acetate incorporation in neutral lipids at 5 e10-5 concentration; format: functional; summary of the method: as §3
Rattus norvegicus [10] = experiment: Compound was tested for Enzyme induction effect in male rats treated for 5 days at dose 50 mg/kg concentration of cytochrome […]( mmol/mg) in protein; format: functional; summary of the method: as §2
Rattus norvegicus [11] = experiment: Compound was tested for Enzyme induction effect in male rats treated for 5 days at dose 50 mg/kg concentration of microsomal proteins(mg/g) in liver; format: functional, organism-based; set-up: dose 50 mg/kg; summary of the method: as §2
Rattus norvegicus [12] = experiment: Percent change in high density lipoproteins cholesterol concentration in serum from hypercholesterolemic rats at dose 50 mg/kg (po); format: functional; summary of the method: as §1
[13] = Compound was tested for Enzyme induction effect in male rats treated for 5 days at dose 50 mg/kg ratio of % liver weight to % body weight; format: functional; summary of the method: as §2
Rattus norvegicus [14] = experiment: Compound was tested for Enzyme induction effect in male rats treated for 5 days at dose 50 mg/kg aniline p-hydroxylase activity(per g) of liver; format: functional; summary of the method: as §2
Rattus norvegicus [15] = experiment: Percent change in high density lipoproteins cholesterol concentration in serum from hypercholesterolemic rats at dose 10 mg/kg (po); format: functional; summary of the method: as §1
Rattus norvegicus [16] = experiment: Percent change in total cholesterol concentration in serum from hypercholesterolemic rats at dose 10 mg/kg (po); format: functional; summary of the method: as §1
Rattus norvegicus [17] = experiment: Percent change in total cholesterol concentration in serum from hypercholesterolemic rats at dose 30 mg/kg (po); format: functional; summary of the method: as §1
Rattus norvegicus [18] = experiment: Percent change in high density lipoproteins cholesterol concentration in serum from hypercholesterolemic rats at dose 30 mg/kg (po); format: functional; summary of the method: as §1
Rattus norvegicus [19] = species: Rattus norvegicus; experiment: Compound was tested in vitro for inhibition of Cholesterol biosynthesis in rat liver slices, % inhibition of [14C]acetate incorporation in cholesterol; format: functional; summary of the method: as §3
Rattus norvegicus [20] = species: Rattus norvegicus; experiment: Compound was tested in vitro for inhibition of Cholesterol biosynthesis in rat liver slices, % inhibition of [14C]acetate incorporation in neutral lipids; format: functional; summary of the method: as §3
Rattus norvegicus [21] = experiment: Percent change in high density lipoproteins cholesterol concentration in serum from hypercholesterolemic rats at dose 40 mg/kg (po); format: functional; summary of the method: as §1
Rattus norvegicus [22] = experiment: Percent change in total cholesterol concentration in serum from hypercholesterolemic rats at dose 40 mg/kg (po); format: functional
Rattus norvegicus [23] = experiment: Compound was tested for Hepatic peroxisomal proliferation effect in male rats treated for 7 days at dose 50 mg/kg protein; format: functional
Rattus norvegicus [24] = experiment: Compound was tested for Enzyme induction effect in male rats treated for 5 days at dose 75 mg/kg concentration of cytochrome […]( mmol/mg) in protein; format: functional; conditions: dose 50 mg/kg; in the assay text read “50 mg/kg” for “75 mg/kg”; summary of the method: as §2
Rattus norvegicus [25] = experiment: Compound was tested for Hepatic peroxisomal proliferation effect in male rats treated for 7 days at dose 50 mg/kg palmitoyl-CoA oxidation activity(per mg) of protein; format: functional
Summary of the method: (§4)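 Male OFA-ICO SD rats received oral doses of 50 mg/kg/day for 1 week. Liver was homogenized in 0.25 M sucrose-0.01 M phosphate-0.1% ethanol, pH 7, then diluted in incubation buffer with 0.1% Triton X-100 and centrifuged. Supernatants were assayed for catalase (K, sec⁻¹), carnitine acetyltransferase (nmol CoASH/min) and cyanide-insensitive palmitoyl-CoA oxidation (nmol NAD⁺ reduced/min). Mean ± SEM of three rats; Dunnett's test.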

Rattus norvegicus [26] = experiment: Compound was tested for Hepatic peroxisomal proliferation effect in male rats treated for 7 days at dose 50 mg/kg concentration of hepatic proteins(mg/g) in liver; format: functional, organism-based; set-up: dose 50 mg/kg
Rattus norvegicus [27] = experiment: Percent increase in liver weight in rats when a 50 mg/Kg dose was administered; format: functional
Rattus norvegicus [28] = experiment: Percent change in low density lipoproteins cholesterol concentration in serum from normocholesterolemic rats at dose 50 mg/kg (po)
[29] = Compound was tested for Hepatic peroxisomal proliferation effect in male rats treated for 7 days at dose 50 mg/kg ratio of % liver weight to % body weight; format: functional
Rattus norvegicus [30] = experiment: Compound was tested for Enzyme induction effect in male rats treated for 5 days at dose 75 mg/kg aminopyrine N-demethylase activity(per g) of liver; format: functional; conditions: dose 50 mg/kg; in the assay text read “50 mg/kg” for “75 mg/kg”; summary of the method: as §2
[31] = Percent change in high density lipoprotein cholesterol
Rattus norvegicus [32] = experiment: Percent change in triglyceride concentration in serum from normocholesterolemic rats at dose 50 mg/kg (po)
Rattus norvegicus [33] = experiment: Compound was tested for Enzyme induction effect in male rats treated for 5 days at dose 75 mg/kg aniline p-hydroxylase activity(per g) of liver; format: functional; conditions: dose 50 mg/kg; in the assay text read “50 mg/kg” for “75 mg/kg”; summary of the method: as §2
[34] = Compound was tested for Enzyme induction effect in male rats treated for 5 days at dose 75 mg/kg ratio of % liver weight to % body weight; format: functional; conditions: dose 50 mg/kg; in the assay text read “50 mg/kg” for “75 mg/kg”; summary of the method: as §2
Rattus norvegicus [35] = experiment: Compound was tested for Hepatic peroxisomal proliferation effect in male rats treated for 7 days at dose 50 mg/kg carnitine acetyl transferase activity(per mg) of protein; format: functional; summary of the method: as §4
Rattus norvegicus [36] = experiment: Compound was tested for Enzyme induction effect in male rats treated for 5 days at dose 50 mg/kg concentration of microsomal proteins(mg/g) in liver
Rattus norvegicus [37] = experiment: Percent change in triglyceride concentration in serum from normocholesterolemic rats at dose 100 mg/kg (po)
Rattus norvegicus [38] = experiment: Percent change in high density lipoproteins cholesterol concentration in serum from normocholesterolemic rats at dose 100 mg/kg (po)
Rattus norvegicus [39] = experiment: Percent change in total cholesterol concentration in serum from normocholesterolemic rats at dose 100 mg/kg (po)
Rattus norvegicus [40] = experiment: Percent change in low density lipoproteins cholesterol concentration in serum from normocholesterolemic rats at dose 100 mg/kg (po)
Rattus norvegicus [41] = experiment: Percent change in high density lipoproteins cholesterol concentration in serum from normocholesterolemic rats at dose 200 mg/kg (po)
Rattus norvegicus [42] = experiment: Percent change in triglyceride concentration in serum from normocholesterolemic rats at dose 200 mg/kg (po)
Rattus norvegicus [43] = experiment: Percent change in low density lipoproteins cholesterol concentration in serum from normocholesterolemic rats at dose 200 mg/kg (po)
Rattus norvegicus [44] = experiment: Percent change in total cholesterol concentration in serum from normocholesterolemic rats at dose 200 mg/kg (po)

Question: For `CC1Oc2ccc(C(=O)O)cc2C(=O)C1n1ccnc1` (stereo not given), which Change (Rattus norvegicus [1]) is on record?
Answer: 3%

Question: What about the Change (Rattus norvegicus [2]) of the same molecule?
Answer: -12%

Question: And the Change (Rattus norvegicus [3])?
Answer: -18%

Question: Which Change (Rattus norvegicus [4]) does the source give for `CC1Oc2cc(O)c(Br)cc2C(=O)C1n1ccnc1` (stereo not given) here?
Answer: -10%

Question: What about the Change (Rattus norvegicus [5]) of the same molecule?
Answer: 2%

Question: And the Change (Rattus norvegicus [1])?
Answer: 1%

Question: Which Activity (Rattus norvegicus [6]) does the source give for `O=C1c2ccc(O)c(Br)c2CCC1n1ccnc1` (stereo not given) here?
Answer: 1.69

Question: What about the Inhibition (Rattus norvegicus [7]) of the same molecule?
Answer: 0%

Question: What about the Change (Rattus norvegicus [8]) of the same molecule?
Answer: -44%

Question: And the Inhibition (Rattus norvegicus [9])?
Answer: 0%

Question: And the Activity (Rattus norvegicus [10])?
Answer: 0.98

Question: And the Concentration (Rattus norvegicus [11])?
Answer: 28

Question: And the Change (Rattus norvegicus [12])?
Answer: 109%

Question: What about the Change (Rattus norvegicus [1]) of the same molecule?
Answer: 13%

Question: What about the Ratio [13] of the same molecule?
Answer: 3.24%

Question: What about the Activity (Rattus norvegicus [14]) of the same molecule?
Answer: 0.67

Question: Which Change (Rattus norvegicus [15]) does the source give for `COc1ccc2c(c1)CCC(n1ccnc1)C2=O` (stereo not given) here?
Answer: 34%

Question: And the Change (Rattus norvegicus [16])?
Answer: -37%

Question: And the Change (Rattus norvegicus [1])?
Answer: 0%

Question: With `O=C1c2ccc(Br)cc2CCC1n1ccnc1` (stereo not given) as the molecule, how does the Change (Rattus norvegicus [17]) read?
Answer: -84%

Question: And the Change (Rattus norvegicus [1])?
Answer: 31%

Question: And the Change (Rattus norvegicus [18])?
Answer: 228%

Question: Which Inhibition (Rattus norvegicus [19]) does the source give for `CCCCCCCCCCCCn1ccnc1` here?
Answer: 66%

Question: What about the Inhibition (Rattus norvegicus [20]) of the same molecule?
Answer: 14%

Question: With `O=C(O)c1cccc2c1C(=O)C(n1ccnc1)CC2` (stereo not given) as the molecule, how does the Change (Rattus norvegicus [21]) read?
Answer: -9%

Question: And the Change (Rattus norvegicus [22])?
Answer: -19%

Question: What about the Change (Rattus norvegicus [1]) of the same molecule?
Answer: -4%

Question: With `Cc1cccc(Nc2cc(Cl)nc(SCC(=O)NCCO)n2)c1C` [PIRINIXIL] as the molecule, how does the Activity (Rattus norvegicus [23]) read?
Answer: 58.8

Question: What about the Activity (Rattus norvegicus [24]) of the same molecule?
Answer: 0.82

Question: What about the Activity (Rattus norvegicus [25]) of the same molecule?
Answer: 16.2

Question: And the Concentration (Rattus norvegicus [26])?
Answer: 237

Question: And the Change (Rattus norvegicus [27])?
Answer: 42%

Question: What about the Change (Rattus norvegicus [28]) of the same molecule?
Answer: -19%

Question: What about the Change (Rattus norvegicus [8]; 50 mg/kg) of the same molecule?
Answer: -43% and -23%

Question: What about the Ratio [29] of the same molecule?
Answer: 5.31%

Question: What about the Activity (Rattus norvegicus [30]) of the same molecule?
Answer: 0.69

Question: And the “Percent change in HDL cholesterol” value [31]?
Answer: -9

Question: What about the Change (Rattus norvegicus [1]) of the same molecule?
Answer: 54%

Question: What about the Change (Rattus norvegicus [32]) of the same molecule?
Answer: -48%

Question: What about the Activity (Rattus norvegicus [33]) of the same molecule?
Answer: 0.64

Question: And the Ratio [34]?
Answer: 4.99%

Question: What about the Activity (Rattus norvegicus [35]) of the same molecule?
Answer: 69.8

Question: And the Concentration (Rattus norvegicus [36])?
Answer: 25

Question: With `CC(C)OC(=O)C(C)(C)Oc1ccc(C(=O)c2ccc(Cl)cc2)cc1` [FENOFIBRATE] as the molecule, how does the Change (Rattus norvegicus [37]) read?
Answer: -50%

Question: And the Change (Rattus norvegicus [38])?
Answer: -27%

Question: What about the Change (Rattus norvegicus [39]) of the same molecule?
Answer: -28%

Question: What about the Change (Rattus norvegicus [27]) of the same molecule?
Answer: 38%

Question: And the “Percent change in HDL cholesterol” value [31]?
Answer: 7

Question: What about the Change (Rattus norvegicus [40]) of the same molecule?
Answer: -31%

Question: Which results are given for `CCOC(=O)C(C)(C)Oc1ccc(Cl)cc1` [CLOFIBRATE]?
Answer: Change (Rattus norvegicus [41]): -32%; Change (Rattus norvegicus [27]): 25%; Change (Rattus norvegicus [42]): -52%; Percent change in HDL cholesterol [31]: 13; Change (Rattus norvegicus [43]): -40%; Change (Rattus norvegicus [44]): -35%
